Published values of several laboratories.
Lines come from different studies, so protocols differ. Converted amounts (≈) assume the structure as drawn.
Organism: Staphylococcus aureus

With `CC(=O)NC[C@H]1CN(c2ccc(N3CCOCC3)c(F)c2)C(=O)O1` the MIC90 was 2 µg/mL (≈ 5.93 µM) (microbial growth; MSSA; clinical isolate).
`O=C(/C=C/C=C/c1ccccc1)c1ccccc1OCc1ccccc1Cl` has an inhibition zone of 7 mm (microbial growth, well diffusion; MTCC96; 1000 µg/mL, 18 h).
The inhibition zone of `CCS(=O)(=O)Oc1ccc(C=NNC(=O)CSc2nc3c(C)cccc3c(=O)n2-c2ccccc2)cc1OC` is reported as 3 mm (microbial growth, well diffusion; MRSA; 20 µg/mL).
The MIC50 of `COc1cc2c(cc1OC)-c1cc3ccc(OC)c(OC)c3c[n+]1CC2` is reported as 205 µM (microbial growth; 24 h).
The MIC90 of `CC1(C)S[C@@H]2[C@H](NC(=O)[C@H](N)c3ccccc3)C(=O)N2[C@H]1C(=O)O` is reported as 64 µg/mL (≈ 183 µM) (microbial growth; MSSA; clinical isolate).
`CN(C)CCCN1c2ccccc2Sc2ccc(C(F)(F)F)cc21` gave an MBC of 64 µg/mL (microbial killing, broth dilution; ATCC43300; 18 h).
The inhibition zone of `O=C(/C=C/C=C/c1ccccc1)c1ccccc1OCc1ccc(Cl)cc1` is reported as 7 mm (microbial growth, well diffusion; MTCC96; 1000 µg/mL, 18 h).
The MIC50 of `COc1cc2c(cc1OC)[C@@H]1Cc3ccc(OC)c(OC)c3CN1CC2` is reported as greater than 1600 µM (microbial growth; 24 h).
With `CN[C@H](CC(C)C)C(=O)N[C@H]1C(=O)N[C@@H](CC(N)=O)C(=O)N[C@H]2C(=O)N[C@H]3C(=O)N[C@H](C(=O)N[C@H](C(=O)O)c4cc(O)cc(O)c4-c4cc3ccc4O)[C@H](O)c3ccc(c(Cl)c3)Oc3cc2cc(c3O[C@@H]2O[C@H](CO)[C@@H](O)[C@H](O)[C@H]2O[C@H]2C[C@](C)(N)[C@H](O)[C@H](C)O2)Oc2ccc(cc2Cl)[C@H]1O` the MIC90 was 1 µg/mL (≈ 0.69 µM) (microbial growth; MSSA; clinical isolate).
`CCCS(=O)(=O)Oc1cc(C=NNC(=O)CSc2nc3c(C)cccc3c(=O)n2-c2ccccc2)ccc1OC` gave an inhibition zone of 2 mm (microbial growth, well diffusion; MRSA; 20 µg/mL).
With `CN1CCN(CCCN2c3ccccc3Sc3ccc(Cl)cc32)CC1` the MBC was 64 µg/mL (microbial killing, broth dilution; ATCC43300; 18 h).
With `COc1ccc(C=NNC(=O)CSc2nc3c(C)cccc3c(=O)n2-c2ccccc2)cc1OS(C)(=O)=O` the inhibition zone was 3 mm (microbial growth, well diffusion; MRSA; 20 µg/mL).
For `O=C(/C=C/C=C/c1ccccc1)c1ccccc1OCc1ccc(F)cc1`, the inhibition zone was 7 mm (microbial growth, well diffusion; MTCC96; 1000 µg/mL, 18 h).
For `O=C(O)c1cn(C2CC2)c2cc(N3CCNCC3)c(F)cc2c1=O`, the inhibition zone was 3 mm (microbial growth, well diffusion; MRSA; 20 µg/mL).
With `CC[C@H]1OC(=O)[C@H](C)[C@@H](O[C@H]2C[C@@](C)(OC)[C@@H](O)[C@H](C)O2)[C@H](C)[C@@H](O[C@@H]2O[C@H](C)C[C@H](N(C)C)[C@H]2O)[C@](C)(O)C[C@@H](C)/C(=N\OCOCCOC)[C@H](C)[C@@H](O)[C@]1(C)O` the MIC90 was 64 µg/mL (≈ 76.5 µM) (microbial growth; MRSA; clinical isolate).
With `CCCS(=O)(=O)Oc1cc(C=NNC(=O)CSc2nc3ccc(Cl)cc3c(=O)n2-c2ccccc2)ccc1OC` the inhibition zone was 2 mm (microbial growth, well diffusion; MRSA; 20 µg/mL).
The MIC90 of `C=C[C@]1(C)C[C@@H](OC(=O)CS[C@@H]2C[C@H]3CC[C@@H](C2)N3C)[C@]2(C)[C@H](C)CC[C@]3(CCC(=O)[C@H]32)[C@@H](C)[C@@H]1O` is reported as 0.125 µg/mL (≈ 0.241 µM) (microbial growth; MRSA; clinical isolate).
